Reference: ChEMBL document CHEMBL1127376, “Agents combining thromboxane receptor antagonism with thromboxane synthase inhibition: [[[2-(1H-imidazol-1-yl)ethylidene]amino]oxy]alkanoic acids” (J Med Chem, 1994)

Columns and labels:
Thromboxane A2 receptor = target: T1, Thromboxane A2 receptor (Homo sapiens, UniProt P21731); assay: In vitro thromboxane-A2 receptor binding affinity to displace by 50% [3H]-SQ 29548 binding from washed human platelets
T1 sequence (P21731 whole entry): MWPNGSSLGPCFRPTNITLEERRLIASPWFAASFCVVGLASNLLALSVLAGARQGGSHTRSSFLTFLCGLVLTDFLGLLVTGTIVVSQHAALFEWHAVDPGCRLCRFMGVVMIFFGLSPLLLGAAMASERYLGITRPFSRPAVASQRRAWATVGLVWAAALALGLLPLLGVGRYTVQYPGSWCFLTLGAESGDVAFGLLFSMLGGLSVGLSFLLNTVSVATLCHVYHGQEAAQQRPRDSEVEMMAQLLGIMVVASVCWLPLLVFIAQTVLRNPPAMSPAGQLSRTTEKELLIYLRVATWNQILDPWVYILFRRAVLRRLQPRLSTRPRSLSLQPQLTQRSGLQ

Thromboxane-A synthase = target: T2, Thromboxane-A synthase (Rattus norvegicus, UniProt P49430); assay: In vitro inhibition of thromboxane-A2 synthase in rat whole blood during clotting at 37 degrees Centigrade; type: tissue-based
T2 sequence (P49430 whole entry): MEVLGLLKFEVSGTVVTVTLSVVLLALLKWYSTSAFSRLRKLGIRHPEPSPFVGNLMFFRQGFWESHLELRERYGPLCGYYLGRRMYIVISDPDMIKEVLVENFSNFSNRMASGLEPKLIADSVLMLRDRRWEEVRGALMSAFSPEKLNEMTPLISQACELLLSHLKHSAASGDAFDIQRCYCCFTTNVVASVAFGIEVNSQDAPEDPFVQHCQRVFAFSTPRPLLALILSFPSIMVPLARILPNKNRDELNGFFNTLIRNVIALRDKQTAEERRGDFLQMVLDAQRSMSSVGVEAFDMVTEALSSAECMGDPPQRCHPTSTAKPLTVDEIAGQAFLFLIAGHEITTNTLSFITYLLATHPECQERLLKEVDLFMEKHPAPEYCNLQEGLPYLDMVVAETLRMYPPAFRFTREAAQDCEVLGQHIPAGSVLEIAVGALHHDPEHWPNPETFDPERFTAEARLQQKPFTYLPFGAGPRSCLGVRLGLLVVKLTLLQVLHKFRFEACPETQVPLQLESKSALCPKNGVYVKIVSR
Summary of the method: (§1)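 Rat whole blood allowed to clot 1 h at 37 °C with test agent, then spun for serum, stored -20 °C. Serum TxB2 measured by RIA with [3H]TxB2 and rabbit antiserum, incubated 16–24 h at 4 °C, charcoal separation, scintillation counting.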

Homo sapiens = species: Homo sapiens; assay: Tested in vitro for the umolar concentration required to inhibit U-46,619-induced platelet aggregation in human platelet rich plasma (PRP); type: functional
Summary of the method: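 Citrated human blood (3.8%, 9:1), PRP by centrifugation. PRP preincubated 5 min at 37 °C with vehicle or compound, then challenged with a submaximal U46619 concentration chosen from a concentration–response curve. Aggregation followed by photoelectric aggregometry.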

[1] = target: T3, Thromboxane-A synthase (Rattus norvegicus) (UniProt P49430); assay: Tested for in vitro inhibition of TxA synthase in rat whole blood at 1 uM; type: tissue-based
T3 sequence (whole entry): T2 sequence (P49430 whole entry)

[2] = target: T3, Thromboxane-A synthase (Rattus norvegicus); assay: Tested for the in vitro inhibition of thromboxane-A2 synthase in rat whole blood during clotting at 37 degrees Celsius at >1 uM; type: tissue-based; summary of the method: as §1

IC50 (Thromboxane A2 receptor) [nM]	IC50 (Thromboxane-A synthase) [nM]	IC50 (Homo sapiens) [nM]	inhibition [1] [%]	inhibition [2] [%]	SMILES
300	350				O=C(O)CCCCO/N=C(\C1CCCCC1)C(Cc1ccccc1F)n1ccnc1 (centres undefined)
140	250				O=C(O)CCCCO/N=C(/C1CCCCC1)C(Cc1cccc(F)c1)n1ccnc1 (centres undefined)
530	60	280			O=C(O)CCCCO/N=C(/c1ccccc1)C(Cc1ccc(F)cc1)n1ccnc1 (centres undefined)
170	50	370			O=C(O)CCCCO/N=C(\c1ccccc1)C(Cc1ccccc1)n1ccnc1 (centres undefined)
2100	30	3300			O=C(O)CCCCO/N=C(/c1cccnc1)c1cccc(C(F)(F)F)c1 [RIDOGREL]
74500	> 1000		2		O=C(O)CCCCCO/N=C(\Cn1ccnc1)c1ccccc1
	> 100000				O=C(O)Cc1ccc(CCNS(=O)(=O)c2ccc(Cl)cc2)cc1 [DALTROBAN]
23900	> 1000		19		O=C(O)CCCCCO/N=C(\Cn1ccnc1)C1CCCCC1
1300	430				CCOC(=O)CCCCO/N=C(\C1CCCCC1)C(Cc1ccccc1)n1ccnc1 (centres undefined)
46200	270				O=C(O)CCCCO/N=C(/Cn1ccnc1)c1ccccc1
14700	170				O=C(O)CCCCO/N=C(\Cn1ccnc1)c1ccccc1
70	320				COc1ccc(CC(/C(=N/OCCCCC(=O)O)C2CCCCC2)n2ccnc2)cc1 (centres undefined)
19700	360				CCCCCC/C(Cn1ccnc1)=N\OCCCCC(=O)O
53100	40	2440			O=C(O)CCCCO/N=C(\Cn1ccnc1)C1CCCCC1
50	900				O=C(O)CCCCO/N=C(\C1CCCCC1)C(Cc1ccc(C(F)(F)F)cc1)n1ccnc1 (centres undefined)
190	70				O=C(O)CCCCO/N=C(\C1CCCCC1)C(Cc1cnccn1)n1ccnc1 (centres undefined)
> 100000					O=C(O)/C=C/c1ccc(Cn2ccnc2)cc1 [OZAGREL]
20	370	300			O=C(O)CCCCO/N=C(\C1CCCCC1)C(Cc1ccc(F)cc1)n1ccnc1 (centres undefined)
4160	760				CC(C)(CCCO/N=C(\c1ccccc1)C(Cc1ccccc1)n1ccnc1)C(=O)O (centres undefined)
23400	200				C/C(=N\OCCCCC(=O)O)C(Cc1ccccc1)n1ccnc1 (centres undefined)
880	> 1000			28	O=C(O)COCCO/N=C(\c1ccccc1)C(Cc1ccccc1)n1ccnc1 (centres undefined)
2390	> 1000			15	O=C(O)CCCCO/N=C(\c1ccc(Br)cc1)C(Cc1ccccc1)n1ccnc1 (centres undefined)
80	60	440			O=C(O)CCCCO/N=C(\C1CCCCC1)C(Cc1ccccc1)n1ccnc1 (centres undefined)
73000	> 1000			37	CC(/C(=N/OCCCCC(=O)O)c1ccccc1)n1ccnc1 (centres undefined)
120	> 1000			26	O=C(O)/C=C/CCO/N=C(\c1ccccc1)C(Cc1ccccc1)n1ccnc1 (centres undefined)
1160	20	2100			O=C(O)CCCCO/N=C(/c1ccccc1)C(Cc1ccccc1)n1ccnc1 (centres undefined)

IC50 (Thromboxane A2 receptor) [nM]	IC50 (Thromboxane-A synthase) [nM]	IC50 (Homo sapiens) [nM]	inhibition [1] [%]	inhibition [2] [%]	SMILES
7500	> 1000			49	CSc1ccc(/C(=N\OCCCCC(=O)O)C(Cc2ccccc2)n2ccnc2)cc1 (centres undefined)
3280	300				O=C(O)CCCCO/N=C(\C1CCCCC1)C(Cc1ccccn1)n1ccnc1 (centres undefined)
> 100000	> 1000		8		O=C(O)CCCO/N=C(\Cn1ccnc1)C1CCCCC1
230	> 1000			32	CS(=O)(=O)c1ccc(CC(/C(=N/OCCCCC(=O)O)C2CCCCC2)n2ccnc2)cc1 (centres undefined)
40	390	210			O=C(O)CCCCO/N=C(\c1ccccc1)C(Cc1ccc(F)cc1)n1ccnc1 (centres undefined)
160	1100				O=C(O)CCCCCO/N=C(\c1ccccc1)C(Cc1ccccc1)n1ccnc1 (centres undefined)
30	270				O=C(O)CCCCO/N=C(\C1CCCCC1)C(Cc1cccc(F)c1)n1ccnc1 (centres undefined)
3000	50				CCCCCC/C(=N\OCCCCC(=O)O)C(Cc1ccccc1)n1ccnc1 (centres undefined)
970	100				O=C(O)CCCCO/N=C(/C1CCCCC1)C(Cc1ccccc1)n1ccnc1 (centres undefined)
12200	40				CCCCCC/C(Cn1ccnc1)=N/OCCCCC(=O)O
970	> 1000			26	O=C(O)CCCCCO/N=C(/c1ccccc1)C(Cc1ccccc1)n1ccnc1 (centres undefined)
295000	160				CC(/C(=N\OCCCCC(=O)O)c1ccccc1)n1ccnc1 (centres undefined)
21000	> 1000			12	CS(=O)(=O)c1ccc(/C(=N\OCCCCC(=O)O)C(Cc2ccccc2)n2ccnc2)cc1 (centres undefined)
170	250				O=C(O)CCCCO/N=C(/c1ccccc1)C(Cc1ccc(Cl)cc1)n1ccnc1 (centres undefined)
70	140				Cc1ccc(CC(/C(=N/OCCCCC(=O)O)C2CCCCC2)n2ccnc2)cc1 (centres undefined)
> 100000	> 1000		24		O=C(O)CCCCO/N=C(\Cn1ccnc1)c1cccnc1
1900	> 1000			43	O=C(O)CCCCO/N=C(\C1CCCCC1)C(CC1CCCCC1)n1ccnc1 (centres undefined)
280	100				O=C(O)CCCCO/N=C(\C1CCCCC1)C(Cc1ccco1)n1ccnc1 (centres undefined)
520	710				O=C(CCCCO/N=C(\C1CCCCC1)C(Cc1ccccc1)n1ccnc1)NO (centres undefined)
230	530				CC(C)(CCO/N=C(\c1ccccc1)C(Cc1ccccc1)n1ccnc1)CC(=O)O (centres undefined)
40	890				O=C(O)CCCCO/N=C(\c1ccccc1)C(Cc1ccc(Cl)cc1)n1ccnc1 (centres undefined)
> 100000	> 1000		17		O=C(O)CCCO/N=C(\Cn1ccnc1)c1ccccc1
1040	> 1000			47	O=C(O)/C=C/CCCO/N=C(\c1ccccc1)C(Cc1ccccc1)n1ccnc1 (centres undefined)
49300	> 1000		44		O=C(O)CCCO/N=C(/Cn1ccnc1)C1CCCCC1
27300	640				O=C(O)CCCCO/N=C(/Cn1ccnc1)C1CCCCC1
